Measured values from ChEMBL document CHEMBL1129987, “Structure-based design of nonpeptidic HIV protease inhibitors: the sulfonamide-substituted cyclooctylpyramones” (J Med Chem, 1997).

Key:
[1] = test system: Human immunodeficiency virus 1; test: Antiviral activity in HIV-1 infected H9 cells; type: functional; details: Human immunodeficiency virus 1, H9; read-out: ED50 (the source's name)
Procedure, shortened: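 H9 cells infected with HIV-1 IIIB at MOI about 0.005, spun down (200g, 10 min), resuspended at 8 × 10^5 cells/mL in RPMI Complete and mixed with compound; final DMSO 0.1%, triplicate per concentration. After 5 days at 37 °C in 5% CO2, supernatant p24 antigen was measured by ELISA. ED50 is the drug amount that reduces p24 by 50% versus DMSO drug-free controls.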

[2] = molecular target: Human immunodeficiency virus type 1 protease (Human immunodeficiency virus 1, UniProt Q72874); test: Binding affinity against HIV-1 protease
[3] = Median cell culture toxic dose was evaluated against H9 cell line; type: ADME, cell-based; details: human, H9 cells; read-out: CCTD50

Row | SMILES | EC50 [1] | Ki [2] | CC50 [3]
1 | O=c1c2c(oc(O)c1C(c1cccc(NS(=O)(=O)c3cccc(Cl)c3)c1)C1CC1)CCCCCC2 (configuration not stated) | 3200 nM | 2.7 nM | > 30000 nM
2 | CC(C)C(c1cccc(NS(=O)(=O)c2ccc(F)cc2)c1)c1c(O)c2c(oc1=O)CCCCCC2 (configuration not stated) | > 10000 nM | 11 nM | > 30000 nM
3 | CC(C)(C)OC(=O)NCCC(=O)Nc1cccc(C(c2c(O)c3c(oc2=O)CCCCCC3)C2CC2)c1 (configuration not stated) | 33000 nM |  | 
4 | O=c1c2c(oc(O)c1C(c1cccc(NS(=O)(=O)c3ccc(Br)cc3)c1)C1CC1)CCCCCC2 (configuration not stated) | 3200 nM | 2.1 nM | > 30000 nM
5 | CS(=O)(=O)Nc1cccc(C(c2c(O)c3c(oc2=O)CCCCCC3)C2CC2)c1 (configuration not stated) |  | 11 nM | 
6 | CCCC(c1cccc(NS(=O)(=O)c2cccc3cccnc23)c1)c1c(O)c2c(oc1=O)CCCCCC2 (configuration not stated) | > 3000 nM | 2.1 nM | > 30000 nM
7 | Nc1ccc(S(=O)(=O)Nc2cccc(C(c3c(O)c4c(oc3=O)CCCCCC4)C3CC3)c2)cc1 (configuration not stated) |  | 6.9 nM | > 30000 nM
8 | O=c1c2c(oc(O)c1C(c1cccc(NS(=O)(=O)c3ccc4ccccc4c3)c1)C1CC1)CCCCCC2 (configuration not stated) | 3400 nM | 4.1 nM | > 30000 nM
9 | O=c1c2c(oc(O)c1C(c1cccc(NS(=O)(=O)c3ccc([N+](=O)[O-])cc3)c1)C1CC1)CCCCCC2 (configuration not stated) | 3100 nM | 2.7 nM | > 30000 nM
10 | O=c1c2c(oc(O)c1[C@@H](c1cccc(NS(=O)(=O)c3cccc4cccnc34)c1)C1CC1)CCCCCC2 | 7200 nM | 0.9 nM | > 30000 nM
11 | O=c1c2c(oc(O)c1C(c1cccc(NS(=O)(=O)c3ncccn3)c1)C1CC1)CCCCCC2 (configuration not stated) | 1700 nM | 0.8 nM | > 30000 nM
12 | O=c1c2c(oc(O)c1[C@@H](c1cccc(NS(=O)(=O)c3ccccc3)c1)C1CC1)CCCCCC2 | > 10000 nM |  | > 30000 nM
13 | CC(C)c1ccc(S(=O)(=O)Nc2cccc(C(c3c(O)c4c(oc3=O)CCCCCC4)C3CC3)c2)cc1 (configuration not stated) |  | 13 nM | > 30000 nM
14 | O=c1c2c(oc(O)c1C(c1cccc(NS(=O)(=O)c3ccc(I)cc3)c1)C1CC1)CCCCCC2 (configuration not stated) | 5300 nM | 3.1 nM | > 30000 nM
15 | O=c1c2c(oc(O)c1C(c1cccc(NS(=O)(=O)c3cccc(Cl)c3Cl)c1)C1CC1)CCCCCC2 (configuration not stated) | > 3000 nM | 7.6 nM | > 30000 nM
16 | O=c1c2c(oc(O)c1C(c1cccc(NS(=O)(=O)c3cccc(Br)c3)c1)C1CC1)CCCCCC2 (configuration not stated) | 3000 nM | 2.6 nM | > 30000 nM
17 | O=c1c2c(oc(O)c1C(c1cccc(NS(=O)(=O)c3ccccc3Cl)c1)C1CC1)CCCCCC2 (configuration not stated) |  | 9.3 nM | > 30000 nM
18 | COc1ccc(S(=O)(=O)Nc2cccc(C(c3c(O)c4c(oc3=O)CCCCCC4)C3CC3)c2)cc1 (configuration not stated) | 4500 nM | 3.9 nM | > 30000 nM
19 | N#Cc1ccccc1S(=O)(=O)Nc1cccc(C(c2c(O)oc3c(c2=O)CCCCCC3)C2CC2)c1 (configuration not stated) | > 10000 nM | 7.4 nM | > 30000 nM
20 | O=c1c2c(oc(O)c1C(c1cccc(NS(=O)(=O)c3ccc(Cl)c(Cl)c3)c1)C1CC1)CCCCCC2 (configuration not stated) | 3400 nM | 4.1 nM | > 30000 nM
21 | O=c1c2c(oc(O)c1C(c1cccc(NS(=O)(=O)c3cccc(C(F)(F)F)c3)c1)C1CC1)CCCCCC2 (configuration not stated) | 3800 nM | 3 nM | > 30000 nM
22 | CCS(=O)(=O)Nc1cccc(C(c2c(O)c3c(oc2=O)CCCCCC3)C2CC2)c1 (configuration not stated) |  | 10 nM | 
23 | CC(C)(C)c1ccc(S(=O)(=O)Nc2cccc(C(c3c(O)c4c(oc3=O)CCCCCC4)C3CC3)c2)cc1 (configuration not stated) | > 10000 nM | 32 nM | > 30000 nM

Row | SMILES | EC50 [1] | Ki [2] | CC50 [3]
24 | CCCCOc1ccc(S(=O)(=O)Nc2cccc(C(c3c(O)c4c(oc3=O)CCCCCC4)C3CC3)c2)cc1 (configuration not stated) |  | 18 nM | > 30000 nM
25 | O=c1c2c(oc(O)c1C(c1cccc(NS(=O)(=O)CCc3ccccc3)c1)C1CC1)CCCCCC2 (configuration not stated) |  | 3.9 nM | 
26 | O=c1c2c(oc(O)c1C(c1cccc(NS(=O)(=O)c3cscn3)c1)C1CC1)CCCCCC2 (configuration not stated) | > 3000 nM | 1.6 nM | > 30000 nM
27 | O=c1c2c(oc(O)c1C(c1cccc(NS(=O)(=O)c3cccs3)c1)C1CC1)CCCCCC2 (configuration not stated) | > 10000 nM | 6.3 nM | > 30000 nM
28 | O=c1c2c(oc(O)c1C(c1ccccc1)C1CC1)CCCCCC2 (configuration not stated) |  | 15 nM | 
29 | C=CS(=O)(=O)Nc1cccc(C(c2c(O)oc3c(c2=O)CCCCC3)C2CC2)c1 (configuration not stated) |  | > 200 nM | 
30 | CCS(=O)(=O)Nc1cccc(C(c2c(O)c3c(oc2=O)CCCCC3)C2CC2)c1 (configuration not stated) |  | 63 nM | 
31 | O=C(O)c1ccc(S(=O)(=O)Nc2cccc(C(c3c(O)c4c(oc3=O)CCCCCC4)C3CC3)c2)cc1 (configuration not stated) | > 10000 nM | 11 nM | > 30000 nM
32 | NC(=O)c1ccc(S(=O)(=O)Nc2cccc(C(c3c(O)c4c(oc3=O)CCCCCC4)C3CC3)c2)cc1 (configuration not stated) | 5800 nM | 1.9 nM | > 30000 nM
33 | Cn1cnc(S(=O)(=O)Nc2cccc([C@H](c3c(O)c4c(oc3=O)CCCCCC4)C3CC3)c2)c1 |  | 0.08 nM | > 30000 nM
34 | COc1ccc(S(=O)(=O)Nc2cccc(C(c3c(O)c4c(oc3=O)CCCCCC4)C3CC3)c2)cc1OC (configuration not stated) | 4100 nM | 6.8 nM | > 30000 nM
35 | Cc1ccc(S(=O)(=O)Nc2cccc(C(c3c(O)c4c(oc3=O)CCCCCC4)C3CC3)c2)cc1 (configuration not stated) | 3600 nM | 3.3 nM | > 30000 nM
36 | O=c1c2c(oc(O)c1C(c1cccc(NS(=O)(=O)c3ccc(Cl)cc3)c1)C1CC1)CCCCCC2 (configuration not stated) | 2000 nM | 2.5 nM | > 30000 nM
37 | O=c1c2c(oc(O)c1C(c1cccc(NS(=O)(=O)c3ccc(Cl)cc3Cl)c1)C1CC1)CCCCCC2 (configuration not stated) |  | 6.2 nM | > 30000 nM
38 | CC(C)CC(c1cccc(NS(=O)(=O)c2cn(C)cn2)c1)c1c(O)c2c(oc1=O)CCCCCC2 (configuration not stated) | 1300 nM | 0.086 nM | > 30000 nM
39 | CC(C)C(c1cccc(NS(=O)(=O)c2ccc(C#N)cc2)c1)c1c(O)c2c(oc1=O)CCCCCC2 (configuration not stated) | > 10000 nM | 5.9 nM | > 30000 nM
40 | O=c1c2c(oc(O)c1C(c1cccc(NS(=O)(=O)c3ccc(C(F)(F)F)c(C(F)(F)F)c3)c1)C1CC1)CCCCCC2 (configuration not stated) |  | 47 nM | > 30000 nM
41 | O=c1c2c(oc(O)c1C(c1cccc(NS(=O)(=O)c3ccccc3F)c1)C1CC1)CCCCCC2 (configuration not stated) | 5900 nM | 11 nM | > 30000 nM
42 | O=c1c2c(oc(O)c1C(c1cccc(NS(=O)(=O)c3cc(Cl)cc(Cl)c3)c1)C1CC1)CCCCCC2 (configuration not stated) | > 10000 nM | 6.9 nM | > 30000 nM
43 | CC(C)C(c1cccc(NS(=O)(=O)c2ccc(Cl)cc2)c1)c1c(O)c2c(oc1=O)CCCCCC2 (configuration not stated) | > 10000 nM | 18 nM | > 30000 nM
44 | CS(=O)(=O)Nc1cccc(C(c2c(O)c3c(oc2=O)CCCCC3)C2CC2)c1 (configuration not stated) |  | 120 nM | 
45 | CC(C)CC(c1cccc(NS(=O)(=O)c2ccc(C#N)cc2)c1)c1c(O)c2c(oc1=O)CCCCCC2 (configuration not stated) | 6100 nM | 1.5 nM | > 30000 nM
46 | O=c1c2c(oc(O)c1C(c1cccc(NS(=O)(=O)c3cccc4ccccc34)c1)C1CC1)CCCCCC2 (configuration not stated) | 3600 nM | 5.5 nM | > 30000 nM

Row | SMILES | EC50 [1] | Ki [2] | CC50 [3]
47 | CC(C)C(c1cccc(NS(=O)(=O)c2cn(C)cn2)c1)c1c(O)c2c(oc1=O)CCCCCC2 (configuration not stated) | 2500 nM | 0.5 nM | > 30000 nM
48 | O=c1c2c(oc(O)c1C(c1cccc(NS(=O)(=O)c3ccccc3C(F)(F)F)c1)C1CC1)CCCCCC2 (configuration not stated) |  | 21 nM | > 30000 nM
49 | O=c1c2c(oc(O)c1C(c1cccc(NS(=O)(=O)c3c(Cl)cccc3Cl)c1)C1CC1)CCCCCC2 (configuration not stated) |  | > 200 nM | > 30000 nM
50 | O=c1c2c(oc(O)c1C(c1cccc(NS(=O)(=O)Cc3ccccc3)c1)C1CC1)CCCCCC2 (configuration not stated) |  | 13 nM | 
51 | CCC(c1ccccc1)c1c(O)c2ccccc2oc1=O (configuration not stated) [PHENPROCOUMON] |  | 0.8 nM | 
52 | CCc1ccc(S(=O)(=O)Nc2cccc(C(c3c(O)c4c(oc3=O)CCCCCC4)C3CC3)c2)cc1 (configuration not stated) |  | 5 nM | > 30000 nM
53 | Cc1ccccc1S(=O)(=O)Nc1cccc(C(c2c(O)c3c(oc2=O)CCCCCC3)C2CC2)c1 (configuration not stated) |  | 9.3 nM | > 30000 nM
54 | O=c1c2c(oc(O)c1C(c1cccc(NS(=O)(=O)c3cc(Cl)ccc3Cl)c1)C1CC1)CCCCCC2 (configuration not stated) |  | 74 nM | > 30000 nM
55 | CCCc1ccc(S(=O)(=O)Nc2cccc(C(c3c(O)c4c(oc3=O)CCCCCC4)C3CC3)c2)cc1 (configuration not stated) |  | 11 nM | > 30000 nM
56 | O=c1c2c(oc(O)c1C(c1cccc(NS(=O)(=O)C3CCCCC3)c1)C1CC1)CCCCCC2 (configuration not stated) |  | 3.6 nM | 
57 | CCCCS(=O)(=O)Nc1cccc(C(c2c(O)c3c(oc2=O)CCCCCC3)C2CC2)c1 (configuration not stated) |  | 4.6 nM | 
58 | C=CS(=O)(=O)Nc1cccc(C(c2c(O)oc3c(c2=O)CCCCCC3)C2CC2)c1 (configuration not stated) |  | 18 nM | 
59 | O=c1c2c(oc(O)c1C(c1cccc(S(=O)(=O)Nc3ccccc3)c1)C1CC1)CCCCCC2 (configuration not stated) |  | 36 nM | 
60 | Cc1cccc(C)c1S(=O)(=O)Nc1cccc(C(c2c(O)c3c(oc2=O)CCCCCC3)C2CC2)c1 (configuration not stated) |  | > 200 nM | > 30000 nM
61 | O=c1c2c(oc(O)c1C(c1cccc(NS(=O)(=O)c3ccccc3)c1)C1CC1)CCCCCC2 (configuration not stated) | 5500 nM |  | > 30000 nM
62 | CCCS(=O)(=O)Nc1cccc(C(c2c(O)c3c(oc2=O)CCCCCC3)C2CC2)c1 (configuration not stated) |  | 4 nM | 
63 | CC(C)S(=O)(=O)Nc1cccc(C(c2c(O)c3c(oc2=O)CCCCCC3)C2CC2)c1 (configuration not stated) |  | 33 nM | 
64 | O=c1c2c(oc(O)c1[C@H](c1cccc(NS(=O)(=O)c3ccccc3)c1)C1CC1)CCCCCC2 | 2600 nM |  | > 30000 nM
65 | CCCCCCCCS(=O)(=O)Nc1cccc(C(c2c(O)c3c(oc2=O)CCCCCC3)C2CC2)c1 (configuration not stated) |  | 6 nM | 
66 | O=c1c2c(oc(O)c1C(c1cccc(NS(=O)(=O)/C=C/c3ccccc3)c1)C1CC1)CCCCCC2 (configuration not stated) |  | 3 nM | 
67 | CC(C)C(c1cccc(NS(=O)(=O)c2cccnc2)c1)c1c(O)c2c(oc1=O)CCCCCC2 (configuration not stated) | > 10000 nM |  | > 30000 nM
